5-HT1A blocker = 5-HT1a (human) receptor antagonism. CHO 5-HT1a Ga15 NFAT-bla reporter, antagonist mode. inhibition, % at 10 µM. P08908. 62,000 compounds, 0.68% hits;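 active = inhibition above the mean of all tested compounds plus 3 SD, cut at about 43% in these data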;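 also: receptor stimulated by 5-CT agonist at 100 nM near EC80; beta-lactamase reporter measured by ratiometric fluorescence of a cleavable substrate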
Target sequence (P08908 whole entry, looked up): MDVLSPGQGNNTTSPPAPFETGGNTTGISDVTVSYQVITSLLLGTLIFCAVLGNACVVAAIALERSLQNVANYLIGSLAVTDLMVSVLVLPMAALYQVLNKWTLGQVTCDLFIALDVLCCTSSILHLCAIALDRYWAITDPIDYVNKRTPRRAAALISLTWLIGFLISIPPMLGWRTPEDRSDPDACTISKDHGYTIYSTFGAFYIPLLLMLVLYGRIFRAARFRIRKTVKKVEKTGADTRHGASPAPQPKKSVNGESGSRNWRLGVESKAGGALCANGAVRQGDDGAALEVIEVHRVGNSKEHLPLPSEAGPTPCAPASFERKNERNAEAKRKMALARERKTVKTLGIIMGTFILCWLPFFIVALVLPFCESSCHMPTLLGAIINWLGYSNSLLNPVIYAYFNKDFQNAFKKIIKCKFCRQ
HTR1E antagonist = 5-HT1E (human) receptor antagonism; inhibition, % at 6 µM; 65,000 compounds, 0.99% hits; P28566; CHO 5-HT1E Ga15 NFAT-bla reporter, FRET, antagonist; AID 571;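 active = inhibition above a set limit, the mean inhibition across every tested compound plus 3 SD, cut at about 29% in these data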;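 also: signal is the 460 over 535 nm emission ratio of beta-lactamase substrate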
HTR1A agonist = activates the human 5-HT1a serotonin receptor. CHO 5-HT1a Ga15 NFAT-bla reporter, FRET ratio; 0% basal, 100% maximal reference agonist. activation, % at 10 µM. 65,000 compounds, 0.56% hits. P08908;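 active = activation above the screen-wide mean activation plus 3 SD, cut at about 19% in these data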
HTR1E agonist = 5-HT1E (human) receptor agonism. CHO 5-HT1E Ga15 NFAT-bla reporter, FRET; 0% DMSO wells, 100% control agonist wells. 65,000 compounds, 0.69% hits. activation, % at 6 µM;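 active = activation above a set limit, the screen-wide mean activation plus 3 SD, cut at about 8.5% in these data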
Jurkat viability = cytotoxic compounds reducing Jurkat cell viability; Jurkat E6.1 viability, ATP luminescence, 48 h; inhibition, % at 4 µM; 56,000 compounds, 1.2% hits; AID 463;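 active = inhibition above the mean inhibition of all tested compounds plus 3 SD, cut at about 28% in these data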
HEK293 NFkB inh = inhibitors of the PMA/ionomycin-induced NF-kB reporter in HEK293 cells; AID 465; 62,000 compounds, 0.21% hits; HEK-293 NF-kB luciferase reporter, luminescence; inhibition, % at 3 µM;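 active = inhibition above the mean of all tested compounds plus 3 SD, cut at about 40% in these data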
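System: NF-kB luciferase reporter HEK-293 cells | Replication: Single test | Control set: DMSO vs reference inhibitor | Evaluation: % inhibition | Schedule: 1 h pretreatment, 16 h stimulation, 37 °C | Probe or stimulus: PMA with ionomycin | Compound dosing: One dose, 3 µM | Detection: Luciferase luminescence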
A number is an active result; . = inactive; / = no result given. Most compounds without a hit are left out; they make up all but 3.3% or so of the library.

SMILES	5-HT1A blocker	HTR1E antagonist	HTR1A agonist	HTR1E agonist	Jurkat viability	HEK293 NFkB inh
Cc1nnc(SCc2cn3ccsc3n2)n(N)c1=O	.	.	.	.	.	.
C=CCN(CC=C)S(=O)(=O)c1ccc2nc(NC(=O)C(C)C)sc2c1	.	.	.	.	72	.
CC(=O)Nc1nc2n(n1)C(c1ccc(F)cc1)C=C(c1ccccc1)N2 (configuration not stated)	.	.	.	.	.	.
O=C(Cn1c(C(=O)N2CCN(C3CCCCC3)CC2)cc2sccc21)c1ccccc1	.	.	.	.	.	.
COC(=O)c1ccc(CSc2nc3ccccc3c(=O)n2-c2ccc(OC)c(OC)c2)o1	.	31	.	.	.	.
C/C=C/COC(=O)c1[nH]c2c(c1C)C(=O)CC(c1ccc(N(C)C)cc1)C2 (configuration not stated)	.	.	.	.	.	.
COc1cc2c(c(OC)c1)C(c1cccc(OC)c1OC)CC(=O)N2 (configuration not stated)	.	.	.	.	.	.
CCc1ccc(S(=O)(=O)NCc2cn3ccsc3n2)s1	.	.	.	22.2	.	.
CCCCOC(=O)Nc1sc2c(c1C(=O)OC)CCC2	.	.	.	.	.	.
Cc1ccc2[nH]c(=O)c(CN(Cc3ccco3)C(=O)c3ccncc3)cc2c1	.	.	.	.	40	.
CCCCN(CC)S(=O)(=O)c1ccc(C(=O)Nc2nnc(-c3cccs3)o2)cc1	.	.	.	.	100.8	.
Cc1cc(C)c2c(=O)[nH]c(=O)n(Cc3ccccc3)c2n1	.	.	.	.	.	.
Cc1cc(Nc2cccc(F)c2)nc(-c2ccccc2O)n1	.	31	.	.	.	.
COc1cc(OC)nc(NC(=O)COC(=O)C2CCCCC2)n1	.	.	90.7	.	.	.
CCOc1cc(C2c3c(oc4cc(C)c(Cl)cc4c3=O)C(=O)N2Cc2ccco2)ccc1O (configuration not stated)	.	.	.	9.8	.	.
CCCCCCNc1cc2n(c(=O)n1)CCc1cc(OC)c(OC)cc1-2	.	39.1	.	.	.	.
CCC(C)(C)n1nnnc1C(c1ccc(O)c(OC)c1)N1CCN(c2nc3ccccc3s2)CC1 (configuration not stated)	.	.	.	25	.	.
N#Cc1cc2c(=O)n3ccccc3nc2n(CCN2CCOCC2)c1=O	.	.	.	28	.	.
COc1ccc(-c2cc(C(=O)N3CCN(C(c4ccccc4)c4ccccc4)CC3)no2)cc1OC	.	.	.	.	.	.
c1ccc(-c2nc(-n3ccnc3)nc(-n3ccnc3)n2)cc1	.	.	.	.	.	.
CCn1c2ccccc2c2nc3cc(S(=O)(=O)N4CCOCC4)ccc3nc21	.	50	.	.	.	.
COC(=O)c1ccccc1NC(=O)CNC(=O)c1ccco1	.	.	.	.	.	.
Cc1cccc(-n2cnc3cc(C(=O)N4CCCCC4)ccc32)c1	.	.	45	.	/	.
CC(Oc1ccc(Cl)cc1Cl)C(=O)Nc1ccncc1 (configuration not stated)	.	.	.	.	44	.
CC(=O)c1cc(OC(=O)c2ccncc2)ccc1OC(=O)c1ccncc1	.	.	.	.	.	.
SMILES	5-HT1A blocker	HTR1E antagonist	HTR1A agonist	HTR1E agonist	Jurkat viability	HEK293 NFkB inh
Cc1ccccc1-n1c(SC(C)C(N)=O)nnc1-c1cccnc1 (configuration not stated)	.	.	.	27	.	.
CN(C)c1nc(OCC(=O)NC(C)(C)C)nc(N(C)C)n1	.	.	.	.	.	.
CCn1c(SCC(=O)c2cc(C)n(CC3CCCO3)c2C)nc2ccccc21 (configuration not stated)	.	.	.	.	.	.
S=C(Nc1ccccn1)c1ccccn1	.	33.1	.	.	.	.
Clc1ccc(-n2nnnc2Sc2ncnc3sccc23)cc1	69	82	.	.	66	.
CCOC(=O)Cn1c(=O)oc2cc(S(=O)(=O)Nc3ccc(F)cc3)ccc21	.	.	.	.	.	.
O=C(O)C1CCCCC1C(=O)NCCc1cccc(Cl)c1 (configuration not stated)	.	.	.	.	.	.
N#Cc1cc2c(=O)n3ccccc3nc2n(Cc2cccnc2)c1=O	.	.	37	.	.	.
Cc1occc1C(=O)Nc1cc(C(F)(F)F)ccc1Cl	.	.	.	.	.	.
CCOC(=O)N1CCC(NC(=O)Cc2ccc(-n3c(=O)[nH]c4ccccc4c3=O)cc2)CC1	.	.	.	.	.	.
COc1ccccc1N1CCN(C(=O)CSc2nc(-c3ccccc3)cc(=O)[nH]2)CC1	.	.	.	15	.	.
CCOC(=O)c1ccc(N=CC2=C(O)CC(c3ccco3)CC2=O)cc1 (configuration not stated)	/	.	.	.	/	/
Cn1c(Cl)cnc1C(O)c1ccccc1 (configuration not stated)	.	.	.	.	.	.
N=c1c(C(=O)NC2CCCC2)cc2c(=O)n3ccccc3nc2n1CCN1CCOCC1	.	.	.	17.8	/	.
CCN1C=C(C(=O)OC)C(c2cccc(C)c2)C(C(=O)OC)=C1	.	.	20	.	/	.
Cc1noc(C)c1S(=O)(=O)Nc1ccc(C(=O)N2CCc3ccccc3C2)cc1	.	.	.	.	.	.
CCN(CC)C(=O)CSc1nnc(-c2ccccc2)n1N	.	.	.	.	/	.
O=C(O)C1CCCCC1C(=O)NCCc1ccc(Cl)cc1 (configuration not stated)	.	.	.	21	.	.
Cc1cc2c(cc(C(=O)OCC(=O)NCc3cccs3)n2C(C)C)o1	.	38.0	.	.	64.0	.
O=C(Cc1cccs1)Nc1nc2ccccc2s1	.	.	64	.	.	.
O=C(NC1CCCCC1)C(c1ccco1)N(Cc1ccco1)C(=O)c1ccco1 (configuration not stated)	49	.	.	.	.	.
Cc1ccc(CNC(=O)c2cc3c(=O)n4cccc(C)c4nc3n(CC3CCCO3)c2=N)cc1 (configuration not stated)	.	.	.	.	.	.
CCCCCCC(=O)c1c(C)[nH]c(C(=O)OCC)c1C	.	36.5	.	.	.	.
O=C(CCN1C(=O)c2ccccc2S1(=O)=O)Nc1nc2c(s1)CCCC2	.	.	.	.	.	.
